Laboratory results published in ChEMBL document CHEMBL1145994, “CCR2: characterization of the antagonist binding site from a combined receptor modeling/mutagenesis approach” (J Med Chem, 2003).
Active and inactive are the calls of the source. No cut-off for these calls is given here.

How the values were obtained:
[1] = biological target: C-C chemokine receptor type 2 (Homo sapiens, UniProt P41597, T292A); assay: Binding affinity of compound (10 uM) towards T292A receptor variant (mutant CCR2 receptor) using radioligand [125I]MCP-1 in HEK 293 cells; format: cell-based, HEK293
Sequence of C-C chemokine receptor type 2 (Homo sapiens, UniProt P41597, T292A) (P41597 whole entry T292A): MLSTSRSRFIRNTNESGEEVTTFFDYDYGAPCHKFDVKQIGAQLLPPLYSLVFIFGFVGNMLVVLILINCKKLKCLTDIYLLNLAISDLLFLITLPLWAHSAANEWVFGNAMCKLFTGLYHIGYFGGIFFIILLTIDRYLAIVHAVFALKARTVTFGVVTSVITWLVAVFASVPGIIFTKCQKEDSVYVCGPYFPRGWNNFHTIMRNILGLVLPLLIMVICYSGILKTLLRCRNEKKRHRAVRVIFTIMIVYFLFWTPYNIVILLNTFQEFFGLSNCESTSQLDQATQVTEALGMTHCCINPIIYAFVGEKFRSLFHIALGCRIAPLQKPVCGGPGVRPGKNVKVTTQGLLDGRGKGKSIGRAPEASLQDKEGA

[2] = biological target: T1, C-C chemokine receptor type 2 (Homo sapiens, UniProt P41597); assay: Binding affinity of compound (10 uM) towards WT receptor variant (mutant C-C chemokine receptor type 2) using radioligand [125I]MCP-1 in HEK 293 cells; format: cell-based; details: hek293
Target sequence in this assay (P41597 whole entry, looked up, stated change not applied): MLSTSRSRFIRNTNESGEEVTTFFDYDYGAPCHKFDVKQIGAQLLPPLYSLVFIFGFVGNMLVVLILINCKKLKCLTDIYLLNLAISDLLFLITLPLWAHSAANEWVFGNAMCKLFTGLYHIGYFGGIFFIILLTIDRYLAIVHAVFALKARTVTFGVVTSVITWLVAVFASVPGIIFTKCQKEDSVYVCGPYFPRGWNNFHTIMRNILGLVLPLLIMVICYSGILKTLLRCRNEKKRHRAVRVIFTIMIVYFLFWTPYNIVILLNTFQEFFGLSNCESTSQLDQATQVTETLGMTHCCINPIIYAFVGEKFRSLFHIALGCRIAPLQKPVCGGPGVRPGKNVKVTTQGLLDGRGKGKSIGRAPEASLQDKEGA

[3] = biological target: C-C chemokine receptor type 2 (Homo sapiens, UniProt P41597, Y49F); assay: Binding affinity of compound (10 uM) towards Y49F receptor variant (mutant CCR2 receptor) using radioligand [125I]MCP-1 in HEK 293 cells; format: cell-based, HEK293
Sequence of C-C chemokine receptor type 2 (Homo sapiens, UniProt P41597, Y49F) (P41597 whole entry Y49F): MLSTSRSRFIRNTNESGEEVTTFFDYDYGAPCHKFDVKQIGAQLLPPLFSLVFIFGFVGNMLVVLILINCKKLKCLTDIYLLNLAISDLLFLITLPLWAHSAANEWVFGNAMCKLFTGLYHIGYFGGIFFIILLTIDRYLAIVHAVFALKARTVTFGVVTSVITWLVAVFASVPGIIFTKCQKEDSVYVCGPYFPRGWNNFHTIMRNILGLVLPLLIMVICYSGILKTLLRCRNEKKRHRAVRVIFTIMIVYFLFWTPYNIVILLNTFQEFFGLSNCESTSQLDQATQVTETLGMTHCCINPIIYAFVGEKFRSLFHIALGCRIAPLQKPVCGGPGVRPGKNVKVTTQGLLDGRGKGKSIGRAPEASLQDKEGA

[4] = biological target: C-C chemokine receptor type 2 (Homo sapiens, UniProt P41597, Q288A); assay: Binding affinity of compound (10 uM) towards Q288A receptor variant (mutant CCR2 receptor) using radioligand [125I]MCP-1 in HEK 293 cells; format: cell-based, HEK293
Sequence of C-C chemokine receptor type 2 (Homo sapiens, UniProt P41597, Q288A) (P41597 whole entry Q288A): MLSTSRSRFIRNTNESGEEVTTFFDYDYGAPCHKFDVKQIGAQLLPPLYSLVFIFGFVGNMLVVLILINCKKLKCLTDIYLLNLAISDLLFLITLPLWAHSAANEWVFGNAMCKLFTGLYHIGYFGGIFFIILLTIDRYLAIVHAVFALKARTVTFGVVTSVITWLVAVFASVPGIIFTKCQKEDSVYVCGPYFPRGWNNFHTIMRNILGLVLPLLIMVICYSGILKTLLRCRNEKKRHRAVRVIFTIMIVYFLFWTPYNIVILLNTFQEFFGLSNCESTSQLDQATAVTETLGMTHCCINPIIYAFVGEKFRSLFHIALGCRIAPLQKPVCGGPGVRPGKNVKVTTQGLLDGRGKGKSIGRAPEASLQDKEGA

[5] = biological target: T1, C-C chemokine receptor type 2; assay: Binding affinity of compound (10 uM) towards […] receptor variant (mutant CCR2 receptor) using radioligand [125I]MCP-1 in HEK 293 cells; format: cell-based, HEK293
How it was run: (§1)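 Wild-type or point-mutant CCR2 cDNA in pcDNA3.1 transiently transfected into HEK-293T cells at 50–80% confluence, with a co-transfected human G-protein plasmid cocktail. Membranes harvested 48 h later by sonication and differential centrifugation.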
Target sequence in this assay (P41597 whole entry, looked up, stated change not applied): as the sequence (P41597 whole entry, looked up, stated change not applied) above

[6] = biological target: T1, C-C chemokine receptor type 2; assay: Binding affinity of compound (10 uM) towards Y210A-292A receptor variant (double mutant CCR2 receptor) using radioligand [125I]MCP-1 in HEK 293 cells; Inactive; format: cell-based; details: HEK293; how it was run: as §1
Target sequence in this assay (P41597 whole entry, looked up): as the sequence (P41597 whole entry, looked up, stated change not applied) above

[7] = biological target: C-C chemokine receptor type 2 (Homo sapiens, UniProt P41597, H121F); assay: Binding affinity of compound (10 uM) towards H121F receptor variant (mutant CCR2 receptor) using radioligand [125I]MCP-1 in HEK 293 cells; format: cell-based, HEK293
Sequence of C-C chemokine receptor type 2 (Homo sapiens, UniProt P41597, H121F) (P41597 whole entry H121F): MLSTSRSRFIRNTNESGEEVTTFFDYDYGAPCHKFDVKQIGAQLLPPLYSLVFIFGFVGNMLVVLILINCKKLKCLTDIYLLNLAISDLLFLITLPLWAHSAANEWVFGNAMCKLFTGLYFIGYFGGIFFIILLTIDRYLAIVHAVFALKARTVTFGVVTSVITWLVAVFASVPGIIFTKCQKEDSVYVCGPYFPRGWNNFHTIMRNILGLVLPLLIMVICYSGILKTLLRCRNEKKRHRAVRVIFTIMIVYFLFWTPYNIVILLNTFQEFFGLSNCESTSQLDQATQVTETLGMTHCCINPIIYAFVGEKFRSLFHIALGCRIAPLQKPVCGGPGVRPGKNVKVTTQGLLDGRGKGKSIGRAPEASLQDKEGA

[8] = biological target: C-C chemokine receptor type 2 (Homo sapiens, UniProt P41597, H121A/T292A); assay: Binding affinity of compound (10 uM) towards H121A/T292A receptor variant (double mutant CCR2 receptor) using radioligand [125I]MCP-1 in HEK 293 cells; format: cell-based, HEK293; how it was run: as §1
Sequence of C-C chemokine receptor type 2 (Homo sapiens, UniProt P41597, H121A/T292A) (P41597 whole entry H121A/T292A): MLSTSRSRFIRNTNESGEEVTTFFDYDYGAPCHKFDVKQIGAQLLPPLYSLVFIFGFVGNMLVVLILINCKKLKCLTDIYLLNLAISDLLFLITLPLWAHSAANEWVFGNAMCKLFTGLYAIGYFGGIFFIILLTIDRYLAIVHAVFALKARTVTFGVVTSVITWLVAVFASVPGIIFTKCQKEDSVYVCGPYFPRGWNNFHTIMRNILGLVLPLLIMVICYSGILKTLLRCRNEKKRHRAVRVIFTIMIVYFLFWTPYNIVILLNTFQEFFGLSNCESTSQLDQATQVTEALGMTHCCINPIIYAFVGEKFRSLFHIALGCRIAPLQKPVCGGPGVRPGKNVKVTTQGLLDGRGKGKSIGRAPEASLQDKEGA

[9] = biological target: C-C chemokine receptor type 2 (Homo sapiens, UniProt P41597, E291Q); assay: Binding affinity of compound (10 uM) towards E291Q receptor variant (mutant CCR2 receptor) using radioligand [125I]MCP-1 in HEK 293 cells; format: cell-based, HEK293; how it was run: as §1
[10] = biological target: C-C chemokine receptor type 2 (Homo sapiens, UniProt P41597, D284A); assay: Binding affinity of compound (10 uM) towards D284A receptor variant (mutant CCR2 receptor) using radioligand [125I]MCP-1 in HEK 293 cells; format: cell-based, HEK293
Sequence of C-C chemokine receptor type 2 (Homo sapiens, UniProt P41597, D284A) (P41597 whole entry D284A): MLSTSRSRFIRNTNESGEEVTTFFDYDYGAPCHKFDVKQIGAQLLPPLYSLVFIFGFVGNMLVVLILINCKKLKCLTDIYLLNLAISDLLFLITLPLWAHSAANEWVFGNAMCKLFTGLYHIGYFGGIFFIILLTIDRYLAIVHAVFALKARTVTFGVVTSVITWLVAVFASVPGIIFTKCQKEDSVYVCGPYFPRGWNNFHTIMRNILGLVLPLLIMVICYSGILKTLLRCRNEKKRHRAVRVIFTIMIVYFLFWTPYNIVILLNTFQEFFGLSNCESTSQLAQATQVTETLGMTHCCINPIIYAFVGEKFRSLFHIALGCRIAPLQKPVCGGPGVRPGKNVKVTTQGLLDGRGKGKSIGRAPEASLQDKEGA

[11] = biological target: T1, C-C chemokine receptor type 2; assay: Inhibition of chemotaxis by C-C chemokine receptor type 2 antagonist in human monocytes was measured in the presence 1 nM MCP-1; format: functional, cell-based
How it was run: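 Human monocyte chemotaxis driven by 1 nM MCP-1 as agonist. Antagonist added from a 10 mM DMSO stock, final 10 nM to 10 μM; vehicle control included. Values reported as pKb.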
Target sequence in this assay (P41597 whole entry, looked up): as the sequence (P41597 whole entry, looked up, stated change not applied) above

[12] = biological target: T1, C-C chemokine receptor type 2; assay: Binding displacement of [125I]MCP-1 (0.14 nM) was measured on CHO cell membranes expressing human CCR2 (C-C chemokine receptor type 2)
Target sequence in this assay (P41597 whole entry): as the sequence (P41597 whole entry, looked up, stated change not applied) above

[13] = biological target: C-C chemokine receptor type 2 (Homo sapiens, UniProt P41597, T290A); assay: Binding affinity of compound (10 uM) towards T290A receptor variant (mutant CCR2 receptor) using radioligand [125I]MCP-1 in HEK 293 cells; format: cell-based, HEK293
Sequence of C-C chemokine receptor type 2 (Homo sapiens, UniProt P41597, T290A) (P41597 whole entry T290A): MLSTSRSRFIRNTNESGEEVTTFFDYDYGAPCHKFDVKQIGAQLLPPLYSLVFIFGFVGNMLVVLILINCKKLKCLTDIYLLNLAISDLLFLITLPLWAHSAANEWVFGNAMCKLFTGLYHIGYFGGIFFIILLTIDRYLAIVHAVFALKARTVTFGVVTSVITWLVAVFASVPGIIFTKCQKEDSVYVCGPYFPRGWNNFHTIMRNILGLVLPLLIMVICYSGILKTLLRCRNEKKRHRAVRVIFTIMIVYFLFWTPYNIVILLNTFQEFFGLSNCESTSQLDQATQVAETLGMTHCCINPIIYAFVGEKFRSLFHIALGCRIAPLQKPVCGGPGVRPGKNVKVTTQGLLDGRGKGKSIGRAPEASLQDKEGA
How it was run: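 HEK 293 cells transiently transfected with point-mutated human CCR2 (lipofectAMINE Plus, with a human G-protein plasmid cocktail). Membranes were harvested 48 h later in HEPES pH 7/sucrose/EDTA with protease inhibitors.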

[14] = biological target: C-C chemokine receptor type 2 (Homo sapiens, UniProt P41597, H121A); assay: Binding affinity of compound (10 uM) towards H121A receptor variant (mutant CCR2 receptor) using radioligand [125I]MCP-1 in HEK 293 cells; format: cell-based, HEK293
Sequence of C-C chemokine receptor type 2 (Homo sapiens, UniProt P41597, H121A) (P41597 whole entry H121A): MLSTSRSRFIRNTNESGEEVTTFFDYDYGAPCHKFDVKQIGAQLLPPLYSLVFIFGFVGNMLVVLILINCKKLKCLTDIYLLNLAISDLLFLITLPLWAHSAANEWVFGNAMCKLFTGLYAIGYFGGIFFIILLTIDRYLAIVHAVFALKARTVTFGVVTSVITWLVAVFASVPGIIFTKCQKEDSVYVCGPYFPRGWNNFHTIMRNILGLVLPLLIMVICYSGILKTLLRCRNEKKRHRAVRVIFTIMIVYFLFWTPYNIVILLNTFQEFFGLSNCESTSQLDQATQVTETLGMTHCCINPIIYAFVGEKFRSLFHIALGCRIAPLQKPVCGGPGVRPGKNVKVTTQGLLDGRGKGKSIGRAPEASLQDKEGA

[15] = test system: T2, C-C chemokine receptor type 2 (Homo sapiens), P41597 [E291Q]; assay: Binding affinity of compound (10 uM) towards E291Q receptor variant (mutant CCR2 receptor) using radioligand [125I]MCP-1 in HEK 293 cells; Inactive; format: cell-based; details: HEK293; how it was run: as §1
T2 sequence (whole entry): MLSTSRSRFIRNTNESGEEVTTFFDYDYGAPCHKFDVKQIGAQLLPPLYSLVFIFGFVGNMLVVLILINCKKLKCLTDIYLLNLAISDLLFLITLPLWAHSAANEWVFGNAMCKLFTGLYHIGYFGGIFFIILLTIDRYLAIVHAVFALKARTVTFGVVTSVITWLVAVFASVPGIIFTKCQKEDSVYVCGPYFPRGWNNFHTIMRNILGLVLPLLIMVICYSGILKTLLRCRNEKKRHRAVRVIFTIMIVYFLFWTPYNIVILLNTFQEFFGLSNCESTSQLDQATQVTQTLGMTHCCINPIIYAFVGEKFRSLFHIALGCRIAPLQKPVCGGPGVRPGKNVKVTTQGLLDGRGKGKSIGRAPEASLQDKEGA

[16] = biological target: T1, C-C chemokine receptor type 2; assay: Inhibitory activity against C-C chemokine receptor type 2 (antagonist activity); format: functional
Target sequence in this assay (P41597 whole entry): as the sequence (P41597 whole entry, looked up, stated change not applied) above

[17] = biological target: T1, C-C chemokine receptor type 2; details: HEK293
Target sequence in this assay (P41597 whole entry, looked up): as the sequence (P41597 whole entry, looked up, stated change not applied) above

[18] = biological target: T1, C-C chemokine receptor type 2; details: HEK293; remark: listed apart in the source
Target sequence in this assay (P41597 whole entry, looked up): as the sequence (P41597 whole entry, looked up, stated change not applied) above

[19] = test system: T2, C-C chemokine receptor type 2 (Homo sapiens), P41597 [E291Q]; details: HEK293

Structure (SMILES)	Ki [1]	Log Ki [2]	Ki [3]	Ki [4]	Ki [5]	Log Ki [6]	Ki [7]	Ki [8]	Ki [9]	Ki [10]	pKb [11]	Ki [12]	Ki [13]	Ki [14]	Log Ki [15]	IC50 [16]	Log Ki [17]	Log Ki [18]	Log Ki [19]
Cc1ccc(-c2ccc3c(c2)C=C(C(=O)Nc2ccc(CN(C)C4CCOCC4)cc2)CCC3)cc1	759 nM	-7.16	151 nM	229 nM	2570 nM	inactive	24 nM	4790 nM	2040 nM	589 nM	8.63	28.8 nM	105 nM	302 nM					
Cc1ccc(CN2CC[C@@H](NC(=O)CNC(=O)c3cccc(C(F)(F)F)c3)C2)c(C)c1	7760 nM	-6.47	316 nM	316 nM	1820 nM	inactive	661 nM			724 nM	6.4	288 nM		2570 nM	inactive	54 nM			
Cc1ccc(-c2ccc3c(c2)C=C(C(=O)Nc2ccc(C[N+](C)(C)C4CCOCC4)cc2)CCC3)cc1.[Cl-]	28.8 nM	-8.16	27.5 nM	9.77 nM	105 nM		2.63 nM	182 nM	148 nM	12.6 nM	9.53	4.17 nM	21.4 nM	17.8 nM					
O=C(/C=C/c1ccc(Cl)c(Cl)c1)NCCCCCN1CCC(c2c[nH]c3ccc(O)cc23)CC1	724 nM	-7	16.6 nM	170 nM	562 nM		166 nM	2090 nM		229 nM	7.71		129 nM	2510 nM	inactive				
Cc1ccc2c(c1)C1(CCN(CCc3nc(-c4ccccc4)oc3C)CC1)OC(=O)N2											7.57						inactive	inactive	inactive
